The source of these data is ChEMBL document CHEMBL1122500, “Potential radiosensitizing agents. 6. 2-Nitroimidazole nucleosides: arabinofuranosyl and hexopyranosyl analogues” (J Med Chem, 1983).

Data set [1] is described as follows: In vitro radiosensitizing activity against Chinese Hamster cells at a conc of 0.5 mM measured as sensitizer enhancement ratio. It is filed as functional, Cricetulus griseus. A digest of the protocol: (§1)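 V-79 Chinese hamster asynchronous monolayers from exponential cultures, plated in sealed containers and made hypoxic by flushing with 95% N2/5% CO2 for 1 h at 37 °C with compound present; total drug exposure 2 h. Cobalt-60 irradiation at ~230 rad/min, 400–2700 rad. Colonies counted after 6 days at 37 °C. SER = D0 hypoxic control / D0 hypoxic drug-treated; averaged over at least two experiment sets.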

A short description of data set [2]: Partition coefficient value between phosphate buffer (0.1 M, pH 7.4) and octanol at room temperature. It is filed as physicochemical. Conditions: octanol/water. The procedure, abridged: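 Shake-flask method: compound dissolved in 0.1 M phosphate buffer pH 7.4, stirred 1 h at room temperature with an equal volume of octanol. Aqueous-phase nucleoside concentration measured spectrophotometrically.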

The nature of data set [3]: In vitro radiosensitizing activity against Chinese Hamster cells at a conc of 0.1 mM measured as sensitizer enhancement ratio.
Data set [4] in a line: In vitro radiosensitizing activity against Chinese Hamster cells at a conc of 1.0 mM measured as sensitizer enhancement ratio. It is filed as functional, Cricetulus griseus. The procedure, abridged:
as §1

A short description of data set [5]: In vitro radiosensitizing activity against Chinese Hamster cells at a conc of 0.05 mM measured as sensitizer enhancement ratio. It is filed as functional, Cricetulus griseus. A digest of the protocol: as §1
Data set [6] in a line: In vitro radiosensitizing activity against Chinese Hamster cells at a conc of 1 mM measured as sensitizer enhancement ratio. It is filed as functional, Cricetulus griseus. The procedure, abridged:
as §1

Turning to `O=[N+]([O-])c1nccn1[C@@H]1C=C[C@H](O)[C@@H](CO)O1`, the SER in data set [1] is 2. In data set [2], this compound yielded a PC of 0.22. Turning to `O=C(OC[C@H]1O[C@@H](n2ccnc2[N+](=O)[O-])[C@H](OC(=O)c2ccccc2)[C@@H]1OC(=O)c1ccccc1)c1ccccc1`, in data set [3], the SER came to 1.1. The compound `O=[N+]([O-])c1nccn1[C@H]1C=C[C@H](O)[C@@H](CO)O1` had a PC in data set [2] of 0.22. Also, in data set [4], the SER is reported as 2.

For the compound `O=C(OC[C@H]1O[C@H](n2ccnc2[N+](=O)[O-])[C@H](OC(=O)c2ccccc2)[C@@H]1OC(=O)c1ccccc1)c1ccccc1`, the SER in data set [5] amounted to 1. `O=[N+]([O-])c1nccn1[C@H]1C=COC(CO)C1O` (some centres not stated) had a PC in data set [2] of 0.24. In data set [4], the SER is recorded as 1.7. The like results for `O=[N+]([O-])c1nccn1[C@@H]1O[C@H](CO)[C@@H](O)[C@@H]1O` were, in that order, 0.07 and 1.8. Take `COCC(O)Cn1ccnc1[N+](=O)[O-]` (configuration not stated) [MISONIDAZOLE]: the SER in data set [6] turned out to be 1.9. In data set [2], the PC was determined as 0.43. Turning to `CC(=O)OCC1OC=CC(n2ccnc2[N+](=O)[O-])C1OC(C)=O` (configuration not stated), the SER in data set [1] is listed as 1.8.

In the case of `CC(=O)OC[C@H]1O[C@@H](n2ccnc2[N+](=O)[O-])C=C[C@@H]1OC(C)=O`, the SER in data set [1] was determined as 1.6. `O=[N+]([O-])c1nccn1[C@H]1O[C@H](CO)[C@@H](O)[C@@H]1O`: in data set [6], the SER turned out to be 1.6. The compound also came in with a PC in data set [2] of 0.11. For the compound `CC(=O)OC[C@H]1O[C@H](n2ccnc2[N+](=O)[O-])C=C[C@@H]1OC(C)=O`, in data set [1], the SER came to 1.9.
